Calls of active or inactive are those of the source. No cut-off for these calls is given here.

The nature of data set [1]: AUClast in C57BL/6J mouse brain assessed as 4-(2-Amino-8-methyl-5,6,7,8-tetrahydroquinazolin-4-yl)phenol level at 20 mg/kg, po by LC-MS/MS analysis. Type of data set: ADME, organism-based. Also noted: dose 20 mg/kg, time 0 - last, route oral. The following applies: in vivo. An outline of the steps:
(§1)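 Male C57BL/6J mice, 6-8 weeks, 20 ± 5 g, fasted overnight (12-16 h), n = 5 per time point. Single 20 mg/kg oral dose given by feeding needle as a 2.5 mg/mL suspension in 1% w/v gum acacia and water. Serum and brain (homogenized 1:6 w/v in PBS) sampled up to 24 h. Liquid-liquid extraction, then LC-MS/MS in positive MRM mode with phenacetin as internal standard. Linear range 0.25-200 ng/mL. Non-compartmental and compartmental analysis.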

A short description of data set [2]: Half life in C57BL/6J mouse serum at 20 mg/kg, po by LC-MS/MS analysis. Type of data set: ADME, organism-based. An outline of the steps:
(§2)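 Male C57BL/6J mice (6-8 weeks, 20 ± 5 g) fasted overnight (12-16 h) got a single 20 mg/kg oral dose as 2.5 mg/mL suspension in 1% w/v gum acacia; n=5 per time point. Serum and brain (PBS homogenate 1:6 w/v) sampled up to 24 h. Parent and demethylated metabolite quantified by LC-MS/MS after liquid-liquid extraction (C18, MRM, phenacetin internal standard; linear 0.25-200 ng/mL). Two-compartment open model fit.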

Data set [3] relates to Mus musculus. Put plainly: Anti-obesity activity in high fat diet-induced obese C57BL/6J mouse model assessed as change in body weight at 20 mg/kg, po measured after 6 weeks (reference value: 3.86 +/- 0.99 g). Type of data set: functional.
A short description of data set [4]: Apparent clearance in C57BL/6J mouse serum at 20 mg/kg, po by LC-MS/MS analysis. Format: ADME, organism-based. The procedure, abridged:
as §2

Data set [5] in a line: AUClast in C57BL/6J mouse brain at 20 mg/kg, po by LC-MS/MS analysis. Type of data set: ADME, organism-based. Details: dose 20 mg/kg, route oral, time 0 - last. An outline of the steps: as §1
The nature of data set [6]: Half life in C57BL/6J mouse brain at 20 mg/kg, po by LC-MS/MS analysis. Type of data set: ADME, organism-based. An outline of the steps:
as §2

The target of data set [7] is Histamine H4 receptor (Homo sapiens) (UniProt Q9H3N8). Nature of the data set: Antagonist activity at recombinant human Gi-coupled H4 receptor expressed in HEK293T cells assessed as reduction in histamine-induced inhibition of forskolin-stimulated cAMP accumulation at 10 uM preincubated for 10 to 15 followed by histamine addition for 10 mins and subsequent forskolin-stimulation by Glo-sensor assay. Format: functional, cell-based.
Chain of Histamine H4 receptor (Homo sapiens) (Q9H3N8 whole entry): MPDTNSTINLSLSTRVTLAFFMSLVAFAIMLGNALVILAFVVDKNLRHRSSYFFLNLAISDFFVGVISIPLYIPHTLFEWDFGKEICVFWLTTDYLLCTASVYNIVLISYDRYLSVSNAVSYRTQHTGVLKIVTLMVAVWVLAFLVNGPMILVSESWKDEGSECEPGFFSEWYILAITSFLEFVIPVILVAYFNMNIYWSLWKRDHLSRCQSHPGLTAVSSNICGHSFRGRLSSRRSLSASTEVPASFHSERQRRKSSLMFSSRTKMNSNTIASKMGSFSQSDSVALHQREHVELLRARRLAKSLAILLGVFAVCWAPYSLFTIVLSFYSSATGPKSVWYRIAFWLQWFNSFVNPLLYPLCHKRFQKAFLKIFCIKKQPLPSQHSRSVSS

The target in data set [8] is T1, G-protein coupled bile acid receptor 1 (Homo sapiens) (UniProt Q8TDU6).
T1 sequence (whole entry): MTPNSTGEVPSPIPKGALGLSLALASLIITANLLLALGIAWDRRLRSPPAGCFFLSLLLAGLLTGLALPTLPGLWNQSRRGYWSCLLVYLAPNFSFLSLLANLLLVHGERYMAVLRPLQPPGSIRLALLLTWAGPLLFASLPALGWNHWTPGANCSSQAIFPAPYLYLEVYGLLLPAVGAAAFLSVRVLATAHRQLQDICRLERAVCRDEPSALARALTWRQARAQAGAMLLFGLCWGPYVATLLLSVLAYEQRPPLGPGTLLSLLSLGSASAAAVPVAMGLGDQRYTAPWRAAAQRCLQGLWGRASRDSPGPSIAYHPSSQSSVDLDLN
Put plainly: Antagonist activity at Gs-coupled GPBAR1 (unknown origin) expressed in HEK293T cells assessed as reduction in histamine-induced inhibition of forskolin-stimulated cAMP accumulation preincubated for 10 to 15 followed by histamine addition for 10 mins and subsequent forskolin-stimulation by Glo-sensor assay. Type of data set: functional, cell-based.

A short description of data set [9]: Fraction unbound in C57BL/6J mouse brain by equilibrium dialysis method. Format: ADME, tissue-based. An outline of the steps:
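Plasma protein binding and unbound fraction in mouse brain tissue homogenate measured by equilibrium dialysis.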

Data set [10] in a line: Drug level in C57BL/6J mouse brain at 4 hrs post-dose by equilibrium dialysis method. Type of data set: ADME, tissue-based. The following applies: in vivo. The procedure, abridged:
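Unbound brain level derived from brain concentration after 20 mg/kg oral dose, multiplied by unbound fraction from brain-homogenate equilibrium dialysis; given at Cmax and at 4 h.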

A short description of data set [11]: Tmax in C57BL/6J mouse brain assessed as 4-(2-Amino-8-methyl-5,6,7,8-tetrahydroquinazolin-4-yl)phenol level at 20 mg/kg, po by LC-MS/MS analysis. Type of data set: ADME, organism-based. The following applies: in vivo. The procedure, abridged: as §2
The target of data set [12] is T2, Muscarinic acetylcholine receptor M1 (Homo sapiens) (UniProt P11229).
T2 sequence (whole entry): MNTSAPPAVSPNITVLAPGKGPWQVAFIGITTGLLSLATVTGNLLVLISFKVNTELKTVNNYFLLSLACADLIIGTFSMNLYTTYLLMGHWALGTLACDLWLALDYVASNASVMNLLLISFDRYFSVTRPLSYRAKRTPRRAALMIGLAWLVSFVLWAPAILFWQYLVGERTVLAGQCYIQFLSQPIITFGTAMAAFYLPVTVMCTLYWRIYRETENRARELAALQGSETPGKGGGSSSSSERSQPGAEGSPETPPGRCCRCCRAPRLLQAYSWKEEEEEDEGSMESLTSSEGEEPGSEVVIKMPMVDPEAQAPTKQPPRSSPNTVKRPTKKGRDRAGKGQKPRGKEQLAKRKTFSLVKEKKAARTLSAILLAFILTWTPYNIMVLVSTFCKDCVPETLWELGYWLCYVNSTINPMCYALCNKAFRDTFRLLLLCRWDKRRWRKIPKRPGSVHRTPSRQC
Put plainly: Agonist activity at M1R (unknown origin) expressed in HEK293 cells harboring luc2P/NFAT-RE plasmid at 10 uM after 6 to 8 hrs by luciferase reporter gene assay. Format: cell-based. The procedure, abridged:
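NFAT-RE luciferase assay in HEK293T cells transiently co-transfected with luc2P/NFAT-RE plasmid and receptor plasmid. Cells plated in DMEM and incubated overnight at 37 °C, 5% CO₂. Compounds and reference ligands applied for 6-8 h. Luciferase read after adding Bright-Glo substrate (1 mg/ml final).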

The nature of data set [13]: Ratio of AUClast in C57BL/6J mouse brain assessed as 4-(2-Amino-8-methyl-5,6,7,8-tetrahydroquinazolin-4-yl)phenol level to AUClast in C57BL/6J mouse serum assessed as 4-(2-Amino-8-methyl-5,6,7,8-tetrahydroquinazolin-4-yl)phenol level. Type of data set: ADME. An outline of the steps:
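Male C57BL/6J mice (6–8 weeks) were fasted 12–16 h, then given a single oral dose of 20 mg/kg as a 2.5 mg/mL suspension in 1% gum acacia/water (n=5 per time point). Serum and brain (homogenised 1:6 in PBS) were sampled up to 24 h. Parent and demethylated metabolite were measured by LC-MS/MS (range 0.25–200 ng/mL). AUC ran to the last observation.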

For data set [14], the system named is Mus musculus. Put plainly: Anti-obesity activity in 16 hrs fasted db/db-induced obese C57BL/6J mouse model assessed as change in blood LDL level at 20 mg/kg, po measured after 6 weeks. Type of data set: functional, organism-based.
Data set [15] concerns Mus musculus. Put plainly: Anti-obesity activity in 16 hrs fasted db/db-induced obese C57BL/6J mouse model assessed as change in blood total cholesterol level at 20 mg/kg, po measured after 6 weeks. Format: functional, organism-based.

With `COc1ccc(-c2nc(N)nc3c2CCCC3C)cc1` (racemic), the AUClast in [1] was determined as 100.7 ng·h/mL. The figures for the half-life in data set [2] and in data set [6] were 1.9 h and 1.1 h, respectively. For the same molecule, the Activity in the data set on Mus musculus [3] turned out to be 0.8 g. For the same molecule, the CL/F in data set [4] was 172 mL/min/kg. Also, the AUC(0-t) in data set [5] stood at 310 ng·h/mL. Moreover, the inhibition entry in data set [7] and in [8] was “inactive” throughout. The fraction unbound in data set [9] came to 0.284. Further, the Drug uptake in data set [10] stood at 20.8 nM. Moreover, the Tmax in [11] came out at 0.5 h. In addition, the outcome (in data set [12]; in the data set with Mus musculus [14]; with Mus musculus [15]) was inactive. Besides, the “Ratio AUC” value in data set [13] was 6.1%.

For the origin of these results see ChEMBL document CHEMBL4393678, “Novel Tetrahydroquinazolinamines as Selective Histamine 3 Receptor Antagonists for the Treatment of Obesity” (J Med Chem, 2019).
